Results from ChEMBL document CHEMBL5154657, “Design, synthesis and biological evaluation of 1,5-disubstituted α-amino tetrazole derivatives as non-covalent inflammasome-caspase-1 complex inhibitors with potential application against immune and inflammatory disorders” (Eur J Med Chem, 2022).

Legend:
Caspase-1 (Homo sapiens) = target: T1, Caspase-1 (Homo sapiens) (UniProt P29466); assay: Inhibition of caspase 1 (unknown origin) assessed as enzyme residual activity using YVAD-AFC as substrate at 100 uM by fluorescence analysis
T1 sequence (whole entry): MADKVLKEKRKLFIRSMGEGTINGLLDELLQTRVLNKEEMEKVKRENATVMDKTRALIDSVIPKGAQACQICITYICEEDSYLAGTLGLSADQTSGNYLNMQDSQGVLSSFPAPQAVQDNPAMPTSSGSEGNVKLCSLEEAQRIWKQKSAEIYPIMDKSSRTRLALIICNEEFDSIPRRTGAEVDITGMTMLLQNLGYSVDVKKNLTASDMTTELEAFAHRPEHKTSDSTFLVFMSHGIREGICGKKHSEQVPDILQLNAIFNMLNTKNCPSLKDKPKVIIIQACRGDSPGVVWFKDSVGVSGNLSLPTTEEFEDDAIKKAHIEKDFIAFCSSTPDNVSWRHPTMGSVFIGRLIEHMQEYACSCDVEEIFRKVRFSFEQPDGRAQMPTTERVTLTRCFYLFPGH
Summary of the method: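 Caspase-1 cleavage of an AFC-labelled peptide substrate is monitored over time by fluorescence (Ex/Em 400/505 nm). Residual enzyme activity is expressed as % with 100 μM compound, relative to an untreated control.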

Caspase-1 = target: T2, Caspase-1 (Homo sapiens, UniProt P29466); assay: Inhibition of caspase 1 (unknown origin) using YVAD-AFC as substrate by fluorescence analysis
T2 sequence (P29466 whole entry): T1 sequence (whole entry)
Summary of the method: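 Caspase-1 activity is followed as a time course of fluorescence from cleavage of an AFC-labelled peptide substrate (Ex/Em 400/505 nm). Compounds are tested as a 10-dose series with 3-fold serial dilution starting at 100 μM or 10 μM. IC50 is the concentration halving enzyme activity. Curves are fitted only when activity at the top concentration is below 60%.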

[1] = Cytotoxicity against human U-937 cells assessed as reduction in cell viability at 100 uM after 48 hrs by MTT assay; assay type: toxicity, cell-based; conditions: read-out: INH
Summary of the method: (§1)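 Human histiocytic lymphoma U937 cells are grown in RPMI 1640 with 10% FBS, penicillin and streptomycin at 37 °C under 5% CO₂. They are seeded at 10000 cells/well and exposed to compound from 1 nM to 100 μM for 48 h, with matched DMSO-only solvent controls. MTT (0.1 mg) is added for 4 h at 37 °C, cells are lysed, and A595 is read. Viability is given as % of control, as the mean of three independent experiments.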

U-937 = assay: Cytotoxicity against human U-937 cells assessed as reduction in cell viability at 10 to 100 nM after 48 hrs by MTT assay; assay type: toxicity, cell-based; conditions: u-937, 48 h, 0.1 µM, dose 10-100 nM; summary of the method: as §1
[2] = Inhibition of LPS-induced IL-1beta secretion in human U-937 cells measured after 24 hrs by ELISA; assay type: functional, cell-based; conditions: U-937, 24 h
Summary of the method: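 U937 human histiocytic lymphoma cells, grown in RPMI 1640 with 10% FBS, differentiated into macrophages with […] for 24h. Compound given at graded concentrations, 10 μM down to 1 nM, together with LPS (1 μg/ml) for 24h. Supernatants frozen at −80 °C, then IL-1β measured by sandwich ELISA. IC50 taken from regression of % inhibition against log concentration.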

[3] = Inhibition of LPS-induced IL-1beta secretion in human U-937 cells preincubated for 4 hrs with LPS followed by compound treatment for overnight by ELISA; assay type: functional, cell-based
Summary of the method: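 U937 cells in RPMI 1640 with 10% FBS, differentiated with […] for 24h. Primed with LPS (1 μg/ml) for 4h, then compound added at graded concentrations, 10 μM down to 1 nM, overnight. Supernatants stored at −80 °C, and human IL-1β measured by sandwich ELISA. IC50 from regression of % inhibition against log concentration.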

Activity (Caspase-1 (Homo sapiens)) [%]	IC50 (Caspase-1) [µM]	SMILES	further results
48.6	–	O=C(O)CC(O)CN[C@@H](c1ccccc1)c1nnnn1CCCC(=O)N1CCc2ccccc2C1 (stereo partly specified)	–
2.06	20.7	CC(C)CC(c1nnnn1CCCC(=O)N1CCc2ccccc2C1)N(Cc1ccc(F)cc1)CC(O)CC(=O)O (stereo unspecified)	–
8.12	15.1	CC(C)(C)CC(NCC(O)CC(=O)[O-])c1nnnn1CCCC(=O)N1CCc2ccccc2C1.[Na+] (stereo unspecified)	cytotoxicity at 48 h, 100 µM [1]: 50%; Activity (U-937): Non-Toxic; IC50 [2]: 50.1 µM
77.8	–	CC(C)C(NCC(O)CC(=O)O)c1nnnn1CCCC(=O)N1CCc2ccccc2C1 (stereo unspecified)	–
2.47	12.1	CC(C)CC(c1nnnn1CCCC(=O)N1CCc2ccccc2C1)N(Cc1ccccc1)CC(O)CC(=O)[O-].[Na+] (stereo unspecified)	cytotoxicity at 48 h, 100 µM [1]: 50%; Activity (U-937): Non-Toxic; IC50 [3]: 0.85 µM; IC50 [2]: 0.35 µM
2.91	10.3	CC(C)(C)CC(c1nnnn1CCCC(=O)N1CCc2ccccc2C1)N(Cc1ccccc1)CC(O)CC(=O)O (stereo unspecified)	–
40.5	–	O=C(O)CC(O)CN[C@H](c1ccccc1)c1nnnn1CCCC(=O)N1CCc2ccccc2C1 (stereo partly specified)	–
48	94.1	O=C(O)CC(O)CNC(c1ccccc1)c1nnnn1CCCC(=O)N1CCc2ccccc2C1 (stereo unspecified)	–
43.7	79.4	CC(C)CC(NCC(O)CC(=O)O)c1nnnn1CCCC(=O)N1CCc2ccccc2C1 (stereo unspecified)	–
3.9	12.7	CC(C)(C)CC(c1nnnn1CCCC(=O)N1CCc2ccccc2C1)N(Cc1ccc(F)cc1)CC(O)CC(=O)O (stereo unspecified)	–
37.2	–	O=C(O)CC(O)CN[C@H](c1cccs1)c1nnnn1CCCC(=O)N1CCc2ccccc2C1 (stereo partly specified)	–
4.45	–	CC(C)(C)C[C@H](c1nnnn1CCCC(=O)N1CCc2ccccc2C1)N(Cc1ccccc1)CC(O)CC(=O)O (stereo partly specified)	–

More lines, now with the values behind:

SMILES	Activity (Caspase-1 (Homo sapiens)) [%]	IC50 (Caspase-1) [µM]	further results
O=C(O)CC(O)CNC(c1cccs1)c1nnnn1CCCC(=O)N1CCc2ccccc2C1 (stereo unspecified)	77.2	–	–
CC(C)(C)C(NCC(O)CC(=O)O)c1nnnn1CCCC(=O)N1CCc2ccccc2C1 (stereo unspecified)	61.9	–	–
CC(C)(C)CC(NCC(O)CC(=O)O)c1nnnn1CCCC(=O)NCc1ccccc1 (stereo unspecified)	59.9	–	–
O=C(O)C[C@H](O)CN[C@H](c1cccs1)c1nnnn1CCCC(=O)NCc1ccccc1	69.8	–	–
O=C(O)C[C@@H](O)CN[C@H](c1ccccc1)c1nnnn1CCCC(=O)NCc1ccccc1	63.3	–	–
CC(C)(C)C[C@@H](NCC(O)CC(=O)O)c1nnnn1CCCC(=O)N1CCc2ccccc2C1 (stereo partly specified)	9.71	–	–
O=C(O)CC(O)CN[C@@H](c1cccs1)c1nnnn1CCCC(=O)N1CCc2ccccc2C1 (stereo partly specified)	29	–	–
O=C(O)CC(O)CNC(c1nnnn1CCCC(=O)N1CCc2ccccc2C1)C1CC1 (stereo unspecified)	90	–	–
COc1cc2c(cc1OC)CN(C(=O)CCCn1nnnc1C(NCC(O)CC(=O)O)C(C)(C)C)CC2 (stereo unspecified)	96.7	–	–
O=C(O)C[C@H](O)CN[C@@H](c1ccccc1)c1nnnn1CCCC(=O)NCc1ccccc1	62.4	–	–
COc1cc2c(cc1OC)CN(C(=O)CCCn1nnnc1C(NCC(O)CC(=O)O)C1CC1)CC2 (stereo unspecified)	80.6	–	–
O=C(O)CC(O)CNC(c1nnnn1CCCC(=O)NCc1ccccc1)C1CC1 (stereo unspecified)	77.1	–	–
O=C(O)CC(O)CN[C@@H](c1cccs1)c1nnnn1CCCC(=O)NCc1ccccc1 (stereo partly specified)	49.6	–	–
COc1cc2c(cc1OC)CN(C(=O)CCCn1nnnc1C(CC(C)(C)C)NCC(O)CC(=O)O)CC2 (stereo unspecified)	9.49	14.6	–
